Assay results of several laboratories.
Target: Dual specificity tyrosine-phosphorylation-regulated kinase 2 (DYRK2, Homo sapiens, UniProt Q92630)
Method: competition with immobilised ligand
One construct used (Q92630 1-601): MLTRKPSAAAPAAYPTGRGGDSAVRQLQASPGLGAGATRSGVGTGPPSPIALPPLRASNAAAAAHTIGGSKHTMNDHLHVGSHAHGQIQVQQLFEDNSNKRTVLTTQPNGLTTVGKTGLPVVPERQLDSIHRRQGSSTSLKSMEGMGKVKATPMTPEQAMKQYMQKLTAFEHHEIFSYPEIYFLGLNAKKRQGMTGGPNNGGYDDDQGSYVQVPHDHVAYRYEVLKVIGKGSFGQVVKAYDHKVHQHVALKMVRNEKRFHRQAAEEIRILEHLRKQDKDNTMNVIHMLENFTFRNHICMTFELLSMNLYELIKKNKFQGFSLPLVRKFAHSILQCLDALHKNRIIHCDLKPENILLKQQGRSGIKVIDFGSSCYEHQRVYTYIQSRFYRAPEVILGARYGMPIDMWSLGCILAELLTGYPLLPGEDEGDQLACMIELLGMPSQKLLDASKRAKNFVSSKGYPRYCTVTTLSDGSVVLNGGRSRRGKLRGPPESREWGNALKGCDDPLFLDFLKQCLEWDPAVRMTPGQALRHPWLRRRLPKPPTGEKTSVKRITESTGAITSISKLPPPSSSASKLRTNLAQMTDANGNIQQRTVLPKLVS

C[C@@]1(Cc2ccc(C#N)cc2)C(=O)N(c2cc(Cl)cc(Cl)c2)c2ncc(C(=O)NC3(c4nc(C5CCC5)no4)CC3)n21
remaining binding (cell-free assay; 1 µM): 93%

O=C(c1ccc(Nc2ncc(Cl)c(-c3cc4ccccc4s3)n2)cc1)N1CCC(N2CCCC2)CC1
remaining binding (binding; 1 µM): 3.1%

O=C(Nc1c[nH]nc1C(=O)NC1CCNCC1)c1cc(F)cc(F)c1
remaining binding (binding; 1 µM): 4.8%

O=C(c1ccc(Nc2nccc(-c3cc4ccccc4s3)n2)cc1)N1CCC(N2CCCC2)CC1
remaining binding (binding; 1 µM): 3.9%

COc1cnc(Nc2cccc(S(N)(=O)=O)c2)nc1N1CCN(c2ccccc2)CC1
remaining binding (binding; 1 µM): 70%

O=C(Nc1ccc(Oc2ccc(F)cc2)cc1)N1CCc2ncccc2[C@H]1c1ccc(F)cc1
remaining binding (cell-free assay; 1 µM): 84%

FC(F)(F)Oc1cccc(-c2cnc3ccc(-c4ccncc4)nn23)c1
remaining binding (cell-free assay; 5 µM): 5%

CN(CCCC(F)(F)F)c1nccc(-c2cnn3ncccc23)n1
remaining binding (binding; 1 µM): 77%

CN(C(=O)c1ccccc1)c1cc(N(C)c2ccc3c(c2)CCc2ccc(C(=O)NCCN4CCOCC4)cc2C3=O)ccc1F
remaining binding (cell-free assay; 1 µM): 82%

O=C(c1ccc(Nc2ncc(Cl)c(-c3ccc(Cl)s3)n2)cc1)N1CCC(N2CCCC2)CC1
remaining binding (binding; 1 µM): 3.8%

c1cncc(-c2cccc(Nc3nccc(NC4CCCCC4)n3)c2)c1
remaining binding (binding; 10 µM): 78%

COc1cc(-c2cn(C3CCc4ccccc4N(CC(F)(F)F)C3=O)nn2)ccc1-n1ccc(C)n1 (stereo not shown)
remaining binding (cell-free assay; 1 µM): 94%

C=CC(=O)N1CCC(C(=O)NCC(=O)N2CCN(c3nc(-c4cnc(N)nc4C(F)F)nc(N4CCOCC4)n3)CC2)CC1
remaining binding (binding; 1 µM): 80%
